{"source": "ChEMBL document CHEMBL5532699", "about": "“Design, docking optimization, and evaluation of biotin-PEG4-1,8-naphthalimide as a potent and safe antitumor agent with dual targeting of ferroptosis and DNA” (RSC Med Chem, 2024)", "key": {"[1]": {"tested_on": "calf thymus DNA (Bos taurus)", "test": "Competitive binding affinity to calf thymus DNA in presence of propidium iodide by fluorescence intercalator displacement assay"}, "[2]": {"tested_on": "MGC-803", "test": "Induction of ferroptosis in human MGC-803 cells assessed as reduction of GPX4 protein expression level at 25 to 50 uM incubated for 24 hrs by Western blot analysis", "format": "functional, cell-based", "conditions": "dose 25-50 µM", "summary_of_the_method": "(§1)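 MGC-803 cells treated 25 or 50 μM for 24 h, lysed in ice-cold 1% SDS/Tris-HCl pH 7.5 buffer with EDTA, NaCl and protease inhibitors, spun 12,000g 18 min. Protein quantified by BCA; 40–50 μg resolved on 10% SDS-PAGE, transferred to PVDF, milk-blocked 2 h, primary antibody overnight, HRP secondary 1 h at RT. ECL detection with densitometry.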"}, "[3]": {"tested_on": "MGC-803", "test": "Induction of ferroptosis in human MGC-803 cells assessed as increase in mitochondrial membrane density at 5 uM incubated for 24 hrs by TEM analysis", "format": "functional, cell-based", "summary_of_the_method": "(§2)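 Cell samples prefixed in 3% glutaraldehyde, postfixed in 1% osmium tetroxide, dehydrated through graded acetone (30–100%), embedded in Epon812, cut into 60–90 nm ultrathin sections on copper grids, stained with uranyl acetate 10–15 min and lead citrate 1–2 min at room temperature, examined by TEM.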"}, "[4]": {"tested_on": "MGC-803", "test": "Induction of cell cycle arrest in human MGC-803 cells assessed as accumulation of cells at G2/M phase at 25 uM incubated for 24 hrs by PI staining based flow cytometry (Rvb=12.91%)", "format": "functional"}, "[5]": {"tested_on": "MGC-803", "test": "Antitumor activity against human MGC-803 cells xenografted in nude mouse assessed as tumor inhibition ratio at 24 mg/kg, ip administered once every two days for 21 days relative to control", "format": "functional", "conditions": "MGC-803, 504 h, time 21 day", "summary_of_the_method": "(§3)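 1×10^6 tumor cells injected s.c. into the right flank of nude mice. At mean tumor volume 60–80 mm³, animals randomized to vehicle or treatment groups (n = 6). Compound in 5% v/v DMSO/saline given i.p. every 2 days. Tumor size and weight recorded; volume = lw²/2 from length and width. Body weight tracked as the systemic toxicity index.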"}, "[6]": {"tested_on": "MGC-803", "test": "Induction of ferroptosis in human MGC-803 cells assessed as appearance of ruptured mitochondria at 5 uM incubated for 24 hrs by TEM analysis", "format": "functional, cell-based", "summary_of_the_method": "as §2"}, "[7]": {"tested_on": "MGC-803", "test": "Induction of ferroptosis in human MGC-803 cells assessed as reduction in mitochondrial cristae at 5 uM incubated for 24 hrs by TEM analysis", "format": "functional, cell-based", "summary_of_the_method": "as §2"}, "[8]": {"tested_on": "MGC-803", "test": "Induction of cell cycle arrest in human MGC-803 cells assessed as accumulation of cells at G0/G1 phase at 100 uM incubated for 24 hrs by PI staining based flow cytometry (Rvb=59.09%)", "format": "functional"}, "[9]": {"tested_on": "MGC-803", "test": "Induction of cell cycle arrest in human MGC-803 cells assessed as accumulation of cells at S phase at 50 uM incubated for 24 hrs by PI staining based flow cytometry (Rvb=28.00%)", "format": "functional"}, "[10]": {"test": "Toxicity in nude mouse xenografted with human U-251 cells assessed as pathological changes in liver at 24 to 48 mg/kg, ip administered once every two days for 21 days by H and E staining based analysis", "format": "organism-based", "conditions": "in vivo, 504 h, dose 24-48 mg/kg, time 21 day", "summary_of_the_method": "(§4)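 Nude mice carrying s.c. xenografts (1×10^6 cells, right flank) randomized at 60–80 mm³ (n = 6), dosed i.p. every 2 days in 5% v/v DMSO/saline. Major organs examined by H&E staining at 200× magnification.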"}, "[11]": {"test": "Toxicity in nude mouse xenografted with human U-251 cells assessed as pathological changes in heart at 24 to 48 mg/kg, ip administered once every two days for 21 days by H and E staining based analysis", "format": "organism-based", "conditions": "in vivo, 504 h, dose 24-48 mg/kg, time 21 day", "summary_of_the_method": "as §4"}, "[12]": {"tested_on": "MGC-803", "test": "Induction of cell cycle arrest at S phase in human MGC-803 cells assessed as increase in P21 protein expression level at 25 to 50 uM incubated for 24 hrs by Western blot analysis", "format": "functional, cell-based", "conditions": "dose 25-50 µM", "summary_of_the_method": "as §1"}, "[13]": {"tested_on": "MGC-803", "test": "Induction of cell cycle arrest in human MGC-803 cells assessed as accumulation of cells at G2/M phase at 100 uM incubated for 24 hrs by PI staining based flow cytometry (Rvb=12.91%)", "format": "functional"}, "[14]": {"tested_on": "U-251", "test": "Antiproliferative activity against human U-251 cells incubated for 48 hrs by MTT assay", "format": "functional, cell-based", "conditions": "U-251, 48 h", "summary_of_the_method": "(§5)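 Monolayer cells in DMEM with 10% FBS, penicillin and streptomycin, 37°C, 5% CO2. Exponentially growing cells were seeded in 96-well plates and exposed to compound for 48 h. MTT was then added for 4 h at 37°C. Medium was removed, formazan dissolved in DMSO, and OD read at 490 nm. Each plate had five replicate wells, and assays were repeated three times per line.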"}, "[15]": {"tested_on": "MGC-803", "test": "Induction of ferroptosis in human MGC-803 cells assessed as increase in intracellular iron level incubated for 24 hrs by FerroOrange staining based confocal microscopic analysis", "format": "functional, cell-based", "conditions": "dose 25-50 µM"}, "[16]": {"tested_on": "MGC-803", "test": "Antitumor activity against human MGC-803 cells xenografted in nude mouse assessed as tumor inhibition ratio at 12 mg/kg, ip administered once every two days for 21 days relative to control", "format": "functional", "conditions": "MGC-803, 504 h, time 21 day", "summary_of_the_method": "as §3"}, "[17]": {"test": "Cytotoxicity against HK-2 cells incubated for 48 hrs by MTT assay", "format": "toxicity, cell-based", "conditions": "human", "summary_of_the_method": "as §5"}, "[18]": {"tested_on": "MGC-803", "test": "Induction of cell cycle arrest in human MGC-803 cells assessed as accumulation of cells at S phase at 100 uM incubated for 24 hrs by PI staining based flow cytometry (Rvb=28.00%)", "format": "functional"}, "[19]": {"tested_on": "MGC-803", "test": "Induction of ferroptosis in human MGC-803 cells assessed as increase in intracellular lipid peroxide and ROS level by measuring increase in green fluorescence intensity at 50 uM incubated for 24 hrs by BODIPY 581/591 C11 staining based confocal microscopic analysis", "format": "functional, cell-based"}, "[20]": {"tested_on": "MGC-803", "test": "Induction of cell cycle arrest at S phase in human MGC-803 cells assessed as decrease in cyclin E1 protein expression level at 25 to 50 uM incubated for 24 hrs by Western blot analysis", "format": "functional, cell-based", "conditions": "dose 25-50 µM", "summary_of_the_method": "as §1"}, "[21]": {"tested_on": "MGC-803", "test": "Induction of cell cycle arrest in human MGC-803 cells assessed as accumulation of cells at G2/M phase at 50 uM incubated for 24 hrs by PI staining based flow cytometry (Rvb=12.91%)", "format": "functional"}, "[22]": {"test": "Metabolic stability in male CD-1 mouse liver microsomes assessed as half life at 2 uM incubated for 60 min in the presence of NADPH by LC-MS/MS analysis", "format": "ADME, Microsome", "summary_of_the_method": "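Male CD-1 mouse liver microsomes at 0.5 mg/mL final in 100 mM phosphate buffer, pH 7.4. Mixture was preincubated with 1 mM NADPH (PBS only for the negative control) for 10 min at 37°C. Reaction was started with test compound at 2 µM final. Aliquots were taken at 0.5, 15, 30, 45 and 60 min into cold methanol with internal standard, centrifuged, and the supernatant analysed by LC-MS/MS.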"}, "[23]": {"test": "Toxicity in nude mouse xenografted with human MGC-803 cells assessed as pathological changes in spleen at 12 to 48 mg/kg, ip administered once every two days for 21 days by H and E staining based analysis", "format": "organism-based", "conditions": "in vivo, 504 h, dose 12-48 mg/kg, time 21 day", "summary_of_the_method": "as §4"}, "[24]": {"tested_on": "MGC-803", "test": "Induction of DNA damage in human MGC-803 cells assessed as increase in phosphorylated H2AX protein level at Ser139 residue at 25 to 50 uM incubated for 24 hrs by Western blot analysis", "format": "functional, cell-based", "conditions": "dose 25-50 µM", "summary_of_the_method": "as §1"}, "[25]": {"tested_on": "MGC-803", "test": "Induction of ferroptosis in human MGC-803 cells assessed as appearance of smaller mitochondria at 5 uM incubated for 24 hrs by TEM analysis", "format": "functional, cell-based", "summary_of_the_method": "as §2"}}, "note": "Active and inactive are the calls of the source. The rule behind the calls is not given here."}
{"smiles": "CN(C)CCN1C(=O)c2cccc3c(N4CCN(C(=O)CCOCCOCCOCCOCCNC(=O)CCCCC5SCC6NC(=O)NC65)CC4)ccc(c23)C1=O", "note": "(stereo not given)", "values": [{"measurement": "Activity", "setting": "[1]", "result": "Active"}, {"measurement": "Activity", "setting": "[2]", "result": "Active"}, {"measurement": "Activity", "setting": "[3]", "result": "Active"}, {"measurement": "Activity", "setting": "[4]", "result": 23.3, "unit": "%"}, {"measurement": "inhibition in vivo at 24 mg/kg", "setting": "[5]", "result": 39.6, "unit": "%"}, {"measurement": "Activity", "setting": "[6]", "result": "Active"}, {"measurement": "Activity", "setting": "[7]", "result": "Active"}, {"measurement": "Activity", "setting": "[8]", "result": 39.71, "unit": "%"}, {"measurement": "Activity", "setting": "[9]", "result": 40.58, "unit": "%"}, {"measurement": "Activity", "setting": "[10]", "result": "Non-Toxic"}, {"measurement": "Activity", "setting": "[11]", "result": "Non-Toxic"}, {"measurement": "Activity", "setting": "[12]", "result": "Active"}, {"measurement": "Activity", "setting": "[13]", "result": 18.57, "unit": "%"}, {"measurement": "IC50", "setting": "[14]", "result": "> 50", "unit": "µM"}, {"measurement": "Activity", "setting": "[15]", "result": "Dose-Dependent Effect"}, {"measurement": "inhibition in vivo at 12 mg/kg", "setting": "[16]", "result": 29.6, "unit": "%"}, {"measurement": "IC50 at 48 h", "setting": "[17]", "result": "> 50", "unit": "µM"}, {"measurement": "Activity", "setting": "[18]", "result": 41.72, "unit": "%"}, {"measurement": "Activity", "setting": "[19]", "result": "Active"}, {"measurement": "Activity", "setting": "[20]", "result": "Active"}, {"measurement": "Activity", "setting": "[21]", "result": 26.25, "unit": "%"}, {"measurement": "half-life at 2 µM", "setting": "[22]", "result": 36.6, "unit": "min"}, {"measurement": "Activity", "setting": "[23]", "result": "Non-Toxic"}, {"measurement": "Activity", "setting": "[24]", "result": "Active"}, {"measurement": "Activity", "setting": "[25]", "result": "Active"}]}
